Assay results published in PubChem BioAssay AID602403 (The Scripps Research Institute Molecular Screening Center, 2012).
A number with no mark means an inactive call.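 How the source made its calls: active means inhibition of the enzyme-probe labelling of at least 50% at one fixed dose; inactive means inhibition below 50%.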

Molecular target: Diacylglycerol lipase-alpha (Mus musculus) (UniProt Q6WQJ1)
Assay: mouse DAGLa inhibition, late-stage follow-up, selectivity assay for DAGLb inhibitor project, biochemical, gel-based competitive ABPP, recombinant, fluorescence (AID 602403)
Conditions: HEK293T membrane mouse DAGLa, at 0.4 µM, hits give high values
Outline: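 Material: membrane proteome of 293T HEK cells transiently overexpressing mouse DAGLa / Reagent: fluorescent activity-based probe HT-01 at 1 µM final / Timing: 30 min compound plus 30 min probe, 37 °C / Measured by: in-gel fluorescence after SDS-PAGE / Read-out basis: percent inhibition from band integrated optical density versus DMSO control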

Diacylglycerol lipase-alpha (Mus musculus), sequence (Q6WQJ1 whole entry, looked up): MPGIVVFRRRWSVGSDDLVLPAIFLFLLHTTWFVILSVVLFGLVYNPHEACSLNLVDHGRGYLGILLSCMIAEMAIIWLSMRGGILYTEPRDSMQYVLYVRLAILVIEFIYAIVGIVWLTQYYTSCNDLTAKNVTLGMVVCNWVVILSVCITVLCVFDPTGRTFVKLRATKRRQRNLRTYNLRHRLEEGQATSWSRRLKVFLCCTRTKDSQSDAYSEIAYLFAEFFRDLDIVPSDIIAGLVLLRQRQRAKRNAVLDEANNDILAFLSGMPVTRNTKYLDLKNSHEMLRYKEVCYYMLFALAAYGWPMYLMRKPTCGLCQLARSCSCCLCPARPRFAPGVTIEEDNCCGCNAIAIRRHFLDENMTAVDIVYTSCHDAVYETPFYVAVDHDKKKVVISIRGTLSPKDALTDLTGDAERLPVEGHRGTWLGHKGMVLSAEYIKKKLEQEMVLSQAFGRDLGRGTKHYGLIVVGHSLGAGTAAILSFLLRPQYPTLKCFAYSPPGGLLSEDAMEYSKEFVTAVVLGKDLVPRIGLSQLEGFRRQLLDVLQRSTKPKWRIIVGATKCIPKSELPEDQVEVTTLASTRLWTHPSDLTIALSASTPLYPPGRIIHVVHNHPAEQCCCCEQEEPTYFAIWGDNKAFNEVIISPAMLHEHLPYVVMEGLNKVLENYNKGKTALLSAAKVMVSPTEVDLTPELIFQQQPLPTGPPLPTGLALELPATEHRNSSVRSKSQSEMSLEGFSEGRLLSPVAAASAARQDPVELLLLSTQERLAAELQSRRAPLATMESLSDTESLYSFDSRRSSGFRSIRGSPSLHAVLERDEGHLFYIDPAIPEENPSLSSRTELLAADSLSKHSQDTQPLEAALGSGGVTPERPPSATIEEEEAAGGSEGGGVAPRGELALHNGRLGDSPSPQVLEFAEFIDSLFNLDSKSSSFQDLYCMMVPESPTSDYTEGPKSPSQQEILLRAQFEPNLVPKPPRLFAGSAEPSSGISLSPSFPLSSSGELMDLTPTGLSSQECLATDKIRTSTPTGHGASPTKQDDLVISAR

`O=C(N1CCCCC1Cc1ccccc1)n1cc(-c2ccc(-c3ccccc3)cc2)nn1` (stereo unspecified) showed an inhibition of 40%.
